# Experiments:
# [1] = molecular target: T1, GluN1/GluN2A (Rattus norvegicus, UniProt P35439+Q00959); conditions: cited from earlier work
# [2] = molecular target: T2, GluN1/GluN2C (Rattus norvegicus, UniProt P35439+Q00961); experiment: Two electrode voltage clamp recording, Xenopus oocytes; format: cell-based
# Summary of the method: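 Xenopus oocytes expressing GluN1/GluN2 (1:2 cRNA) were clamped at −40 mV at 23 °C, 2–5 days post-injection, with 30 μM glycine in all solutions. Test compound was applied at increasing concentrations during saturating 100 μM glutamate/30 μM glycine. […] Data came from 5–22 oocytes, 2–3 batches.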
# [3] = molecular target: T3, GluN1/GluN2B (Rattus norvegicus, UniProt P35439+Q00960); conditions: cited from earlier work
# [4] = molecular target: T4, GluN1/GluN2D (Rattus norvegicus, UniProt P35439+Q62645); experiment: Two electrode voltage clamp recording, Xenopus oocytes; format: cell-based
# T4 sequence (Q62645 28-1323, other chains not shown): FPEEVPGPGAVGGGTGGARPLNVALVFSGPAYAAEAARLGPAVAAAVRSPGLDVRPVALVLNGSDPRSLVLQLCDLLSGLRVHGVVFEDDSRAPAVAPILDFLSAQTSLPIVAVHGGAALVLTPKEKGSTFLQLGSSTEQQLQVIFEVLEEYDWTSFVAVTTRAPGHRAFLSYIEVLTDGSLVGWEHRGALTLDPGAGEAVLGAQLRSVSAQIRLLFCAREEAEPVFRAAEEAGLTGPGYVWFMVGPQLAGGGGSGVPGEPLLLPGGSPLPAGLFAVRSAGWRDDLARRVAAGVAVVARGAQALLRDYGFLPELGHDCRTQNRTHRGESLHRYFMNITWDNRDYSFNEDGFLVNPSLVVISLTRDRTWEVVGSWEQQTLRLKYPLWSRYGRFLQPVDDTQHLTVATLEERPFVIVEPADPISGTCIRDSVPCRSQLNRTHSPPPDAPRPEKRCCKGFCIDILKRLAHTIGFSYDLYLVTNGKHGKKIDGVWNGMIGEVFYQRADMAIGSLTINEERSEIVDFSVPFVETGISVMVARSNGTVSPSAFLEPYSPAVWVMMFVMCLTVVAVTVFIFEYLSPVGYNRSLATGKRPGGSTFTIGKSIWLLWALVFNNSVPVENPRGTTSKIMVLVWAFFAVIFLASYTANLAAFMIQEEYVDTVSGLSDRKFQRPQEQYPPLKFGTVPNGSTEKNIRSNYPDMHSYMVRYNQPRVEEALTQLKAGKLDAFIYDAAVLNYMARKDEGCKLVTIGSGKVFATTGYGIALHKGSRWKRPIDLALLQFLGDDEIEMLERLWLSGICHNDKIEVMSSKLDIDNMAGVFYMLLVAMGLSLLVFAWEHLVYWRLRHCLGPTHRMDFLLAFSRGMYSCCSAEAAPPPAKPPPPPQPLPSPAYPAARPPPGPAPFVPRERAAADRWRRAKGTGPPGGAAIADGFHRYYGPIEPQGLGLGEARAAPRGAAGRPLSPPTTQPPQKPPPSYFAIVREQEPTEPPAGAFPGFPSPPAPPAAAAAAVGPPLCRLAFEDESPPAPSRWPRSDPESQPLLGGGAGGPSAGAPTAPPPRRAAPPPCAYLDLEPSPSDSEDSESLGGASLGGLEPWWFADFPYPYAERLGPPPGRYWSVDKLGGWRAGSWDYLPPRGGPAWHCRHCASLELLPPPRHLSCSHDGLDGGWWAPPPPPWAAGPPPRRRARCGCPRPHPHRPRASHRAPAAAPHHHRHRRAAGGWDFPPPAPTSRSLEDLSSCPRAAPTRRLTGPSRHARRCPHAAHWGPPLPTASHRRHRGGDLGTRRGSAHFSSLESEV
# [5] = molecular target: T1, GluN1/GluN2A; conditions: cited from earlier work; remark: listed apart in the source
# [6] = molecular target: T2, GluN1/GluN2C; conditions: cited from earlier work
# [7] = molecular target: T4, GluN1/GluN2D; conditions: cited from earlier work
# [8] = molecular target: T3, GluN1/GluN2B; conditions: cited from earlier work; remark: listed apart in the source
# [9] = system: GluN2C- and GluN2D-containing NMDARs; experiment: Two electrode voltage clamp recording, Xenopus oocytes, CIQ-sensitive subunits; format: cell-based, rat
# [10] = molecular target: T3, GluN1/GluN2B; experiment: Two electrode voltage clamp recording, Xenopus oocytes; format: cell-based; conditions: read-out: response, % of control
# Summary of the method: (§1)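 Defolliculated stage V–VI Xenopus laevis oocytes were injected with GluN1 and GluN2 cRNA at a 1:2 ratio (0.2–10 ng total) and recorded 2–5 days later at 23 °C by two-electrode voltage clamp at −40 mV, with gravity-fed solutions. Currents evoked by 100 μM glutamate plus 30 μM glycine were measured with 100 μM test compound, as % of control; n = 6 oocytes.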
# [11] = molecular target: T1, GluN1/GluN2A; experiment: as above; format: cell-based; conditions: read-out: response, % of control
# Summary of the method: as §1
# [12] = saturating glutamate and glycine, oocytes
# T2 sequence (Q00961 20-1237, other chains not shown): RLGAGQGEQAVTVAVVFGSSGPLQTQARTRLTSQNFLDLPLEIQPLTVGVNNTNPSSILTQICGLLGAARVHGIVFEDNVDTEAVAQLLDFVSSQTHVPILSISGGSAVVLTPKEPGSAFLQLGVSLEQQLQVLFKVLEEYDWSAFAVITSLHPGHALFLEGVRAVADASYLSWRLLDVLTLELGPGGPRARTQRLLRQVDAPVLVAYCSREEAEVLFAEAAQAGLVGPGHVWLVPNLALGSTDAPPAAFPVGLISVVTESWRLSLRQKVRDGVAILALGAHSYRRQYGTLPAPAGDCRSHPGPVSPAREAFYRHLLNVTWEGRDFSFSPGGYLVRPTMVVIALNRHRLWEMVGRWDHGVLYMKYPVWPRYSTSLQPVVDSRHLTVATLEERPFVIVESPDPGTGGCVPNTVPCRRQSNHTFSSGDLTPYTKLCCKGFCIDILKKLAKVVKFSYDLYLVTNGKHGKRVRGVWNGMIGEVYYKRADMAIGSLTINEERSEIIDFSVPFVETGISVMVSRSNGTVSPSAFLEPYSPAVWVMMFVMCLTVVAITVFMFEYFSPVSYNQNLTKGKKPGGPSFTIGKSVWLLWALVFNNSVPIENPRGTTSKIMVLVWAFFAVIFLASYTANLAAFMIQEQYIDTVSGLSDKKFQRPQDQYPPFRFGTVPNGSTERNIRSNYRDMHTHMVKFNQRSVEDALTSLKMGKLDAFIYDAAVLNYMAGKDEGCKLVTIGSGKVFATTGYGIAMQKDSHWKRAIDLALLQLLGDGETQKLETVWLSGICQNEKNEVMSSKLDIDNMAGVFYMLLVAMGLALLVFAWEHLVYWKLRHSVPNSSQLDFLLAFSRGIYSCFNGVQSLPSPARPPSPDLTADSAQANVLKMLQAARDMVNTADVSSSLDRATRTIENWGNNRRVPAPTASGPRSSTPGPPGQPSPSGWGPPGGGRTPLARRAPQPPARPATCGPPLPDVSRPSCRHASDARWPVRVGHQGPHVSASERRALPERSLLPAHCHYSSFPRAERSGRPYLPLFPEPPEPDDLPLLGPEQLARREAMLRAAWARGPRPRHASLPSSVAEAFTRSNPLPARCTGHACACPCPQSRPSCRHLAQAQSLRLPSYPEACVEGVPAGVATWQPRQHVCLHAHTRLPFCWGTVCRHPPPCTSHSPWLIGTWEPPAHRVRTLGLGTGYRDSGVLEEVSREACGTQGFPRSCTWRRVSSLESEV
# T1 sequence (Q00959 23-1464, other chains not shown): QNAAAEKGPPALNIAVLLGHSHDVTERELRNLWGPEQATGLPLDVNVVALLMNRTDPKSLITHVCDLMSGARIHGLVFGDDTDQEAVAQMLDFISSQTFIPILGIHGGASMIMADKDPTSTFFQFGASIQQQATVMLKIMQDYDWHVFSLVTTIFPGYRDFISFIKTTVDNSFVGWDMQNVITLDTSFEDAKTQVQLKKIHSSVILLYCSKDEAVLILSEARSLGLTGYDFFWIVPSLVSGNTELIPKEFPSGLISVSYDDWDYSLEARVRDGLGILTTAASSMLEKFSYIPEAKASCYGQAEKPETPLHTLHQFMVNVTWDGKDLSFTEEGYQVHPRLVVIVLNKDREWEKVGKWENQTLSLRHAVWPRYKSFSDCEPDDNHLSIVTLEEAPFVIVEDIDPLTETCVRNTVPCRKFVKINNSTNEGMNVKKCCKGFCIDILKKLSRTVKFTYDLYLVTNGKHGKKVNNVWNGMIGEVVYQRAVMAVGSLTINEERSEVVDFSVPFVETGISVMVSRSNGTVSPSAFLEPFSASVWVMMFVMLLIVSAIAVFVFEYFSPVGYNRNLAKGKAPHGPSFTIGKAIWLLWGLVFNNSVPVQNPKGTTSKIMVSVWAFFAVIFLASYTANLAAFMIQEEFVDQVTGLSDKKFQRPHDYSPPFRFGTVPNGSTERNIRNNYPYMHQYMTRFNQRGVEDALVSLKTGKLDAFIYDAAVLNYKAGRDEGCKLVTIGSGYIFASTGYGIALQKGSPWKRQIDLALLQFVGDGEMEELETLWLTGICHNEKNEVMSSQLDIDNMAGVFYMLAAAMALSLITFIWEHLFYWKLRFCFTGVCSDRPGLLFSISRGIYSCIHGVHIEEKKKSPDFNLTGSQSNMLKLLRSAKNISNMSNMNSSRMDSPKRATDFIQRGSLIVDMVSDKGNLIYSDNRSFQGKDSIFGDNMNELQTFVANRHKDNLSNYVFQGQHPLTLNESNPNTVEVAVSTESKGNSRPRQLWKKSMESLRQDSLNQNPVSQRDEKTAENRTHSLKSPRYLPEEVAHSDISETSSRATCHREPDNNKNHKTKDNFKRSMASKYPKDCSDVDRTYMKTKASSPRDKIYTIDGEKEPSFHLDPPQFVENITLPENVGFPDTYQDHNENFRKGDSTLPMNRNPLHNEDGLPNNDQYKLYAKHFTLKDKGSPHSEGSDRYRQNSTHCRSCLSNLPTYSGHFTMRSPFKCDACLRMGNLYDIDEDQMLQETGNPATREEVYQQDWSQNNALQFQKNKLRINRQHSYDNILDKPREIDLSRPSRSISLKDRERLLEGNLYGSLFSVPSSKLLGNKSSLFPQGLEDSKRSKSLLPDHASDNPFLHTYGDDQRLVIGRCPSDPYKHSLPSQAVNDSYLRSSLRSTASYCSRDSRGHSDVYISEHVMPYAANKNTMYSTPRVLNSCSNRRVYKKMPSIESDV
Compound,effect at low agonist concentrations [1],"potentiation, % of control [2, 12]",effect on the deactivation time course following glutamate removal [3],"potentiation, % of control [4, 12]",effect on the deactivation time course following glutamate removal [5],effect on the deactivation time course following glutamate removal [6],effect on the deactivation time course following glutamate removal [7],effect at low agonist concentrations [8],enhancement of the response at EC30 glutamate and glycine ([9]; EC30 concentrations of glutamate and glycine) [fold],enhancement of the response to maximally effective glutamate and glycine ([9]; maximally effective agonist) [fold],remaining activity at 100 µM [10] [%],IC50 [2] [µM],IC50 [4] [µM],remaining activity at 100 µM [11] [%]
"COc1ccc(OCC2c3cc(OC)c(OC)cc3CCN2C(=O)c2cccc(Cl)c2)cc1 (single isomer, unassigned; (+)) [CIQ, (+)-(3-chlorophenyl)(6,7-dimethoxy-1-((4-methoxyphenoxy)methyl)-3,4-dihydroisoquinolin-2(1H)-yl)methanone]",no effect,340% ± 27%,no detectable effect,281% ± 10%,no detectable effect,modest effects,no detectable effect,no effect,≤ 5,2,,,,
CNC(=O)N1N=C(c2ccc(N)cc2)c2cc3c(cc2CC1C)OCO3 (centres unmarked) [GYKI 53655],,,,,,,,,,,107,143,133,104

# Source: publication PMC7967294 (ACS chemical neuroscience, 2020)
